The source of these data is ChEMBL document CHEMBL4304739, “Discovery of 3-(Indol-5-yl)-indazole Derivatives as Novel Myeloid Differentiation Protein 2/Toll-like Receptor 4 Antagonists for Treatment of Acute Lung Injury” (J Med Chem, 2019).

Calls of active or inactive are those of the source. The rule behind the calls is not given here.

For experiment [1], the system named is Mus musculus. Kind of experiment: Antiinflammatory activity in LPS-induced C57BL/6 mouse model of acute lung injury assessed as reduction in TNFalpha mRNA level at 10 mg/kg, iv pretreated for 15 mins followed by LPS stimulation and measured after 6 hrs by SYBR green staining-based qRT-PCR analysis. The experiment is classed as functional, organism-based. The method in brief:
(§1)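 Total lung RNA extracted, with DNase I removal of residual DNA. Quantitative PCR with mouse gene primers; each gene normalized to β-actin. C57BL/6 mice given compound iv 15 min before intraperitoneal LPS (20 mg/kg) and killed at 6 h.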
(Quantitative PCR measures a nucleic acid by following its amplification.)

The target of experiment [2] is Tyrosine-protein kinase BTK (Homo sapiens) (UniProt Q06187). The experiment in a line: Inhibition of wild-type human full length BTK (M1 to S659 residues) expressed in mammalian expression system at 1 uM by Kinomescan method. The method in brief: (§2)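 KINOMEscan competition binding screen at 1 μM compound. Results reported as % of control = (test − positive control)/(DMSO negative control − positive control) × 100, where lower values mean stronger hits.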
Tyrosine-protein kinase BTK (Homo sapiens), sequence (Q06187 whole entry, the tested form may be a part): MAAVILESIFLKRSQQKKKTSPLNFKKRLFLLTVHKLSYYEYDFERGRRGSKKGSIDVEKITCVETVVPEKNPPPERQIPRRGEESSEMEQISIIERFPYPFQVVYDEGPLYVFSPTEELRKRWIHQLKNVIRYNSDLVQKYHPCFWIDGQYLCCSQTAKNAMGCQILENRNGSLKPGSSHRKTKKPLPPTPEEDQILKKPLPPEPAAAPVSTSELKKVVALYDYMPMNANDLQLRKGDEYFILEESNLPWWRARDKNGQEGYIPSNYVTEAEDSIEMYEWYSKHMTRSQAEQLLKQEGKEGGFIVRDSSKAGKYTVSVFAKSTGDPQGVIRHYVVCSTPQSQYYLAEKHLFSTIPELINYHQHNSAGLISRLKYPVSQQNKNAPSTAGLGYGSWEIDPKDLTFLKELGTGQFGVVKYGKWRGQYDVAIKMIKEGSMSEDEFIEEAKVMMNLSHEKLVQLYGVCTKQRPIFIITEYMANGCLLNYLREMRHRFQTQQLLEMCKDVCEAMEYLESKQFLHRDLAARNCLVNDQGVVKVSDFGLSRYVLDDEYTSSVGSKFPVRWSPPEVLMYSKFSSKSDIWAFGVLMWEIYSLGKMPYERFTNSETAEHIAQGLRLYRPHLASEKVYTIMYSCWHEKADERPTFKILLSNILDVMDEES

For experiment [3], the target named is Serine/threonine-protein kinase pim-2 (Homo sapiens) (UniProt Q9P1W9). Kind of experiment: Inhibition of wild-type human partial length PIM2 (M1 to E291 residues) expressed in bacterial expression system at 1 uM by Kinomescan method. The method, boiled down:
(§3)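 Binding-competition screen on the KINOMEscan platform, run by the provider, with the test compound at 1 μM. Readout is percent of control: (test signal − positive control signal)/(negative control signal − positive control signal) × 100. The DMSO negative control is set as 100% Ctrl and a control compound as 0% Ctrl. Lower values mean stronger hits.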

Experiment [4] relates to Epidermal growth factor receptor (Homo sapiens), P00533 [L858R]. The experiment in a line: Inhibition of human partial length EGFR L858R mutant (R669 to V1011 residues) expressed in bacterial expression system at 1 uM by Kinomescan method. The method in brief: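 KINOMEscan competition binding panel (98 kinases) run by the provider, compound screened once at 1 μM. Read-out is percent of control: [(test signal − positive control signal)/(negative control signal − positive control signal)] × 100. DMSO negative control sets 100% Ctrl and a control compound sets 0% Ctrl; lower values mean stronger hits.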
Epidermal growth factor receptor (Homo sapiens), P00533 [L858R], sequence (P00533 whole entry L858R, the tested form may be a part): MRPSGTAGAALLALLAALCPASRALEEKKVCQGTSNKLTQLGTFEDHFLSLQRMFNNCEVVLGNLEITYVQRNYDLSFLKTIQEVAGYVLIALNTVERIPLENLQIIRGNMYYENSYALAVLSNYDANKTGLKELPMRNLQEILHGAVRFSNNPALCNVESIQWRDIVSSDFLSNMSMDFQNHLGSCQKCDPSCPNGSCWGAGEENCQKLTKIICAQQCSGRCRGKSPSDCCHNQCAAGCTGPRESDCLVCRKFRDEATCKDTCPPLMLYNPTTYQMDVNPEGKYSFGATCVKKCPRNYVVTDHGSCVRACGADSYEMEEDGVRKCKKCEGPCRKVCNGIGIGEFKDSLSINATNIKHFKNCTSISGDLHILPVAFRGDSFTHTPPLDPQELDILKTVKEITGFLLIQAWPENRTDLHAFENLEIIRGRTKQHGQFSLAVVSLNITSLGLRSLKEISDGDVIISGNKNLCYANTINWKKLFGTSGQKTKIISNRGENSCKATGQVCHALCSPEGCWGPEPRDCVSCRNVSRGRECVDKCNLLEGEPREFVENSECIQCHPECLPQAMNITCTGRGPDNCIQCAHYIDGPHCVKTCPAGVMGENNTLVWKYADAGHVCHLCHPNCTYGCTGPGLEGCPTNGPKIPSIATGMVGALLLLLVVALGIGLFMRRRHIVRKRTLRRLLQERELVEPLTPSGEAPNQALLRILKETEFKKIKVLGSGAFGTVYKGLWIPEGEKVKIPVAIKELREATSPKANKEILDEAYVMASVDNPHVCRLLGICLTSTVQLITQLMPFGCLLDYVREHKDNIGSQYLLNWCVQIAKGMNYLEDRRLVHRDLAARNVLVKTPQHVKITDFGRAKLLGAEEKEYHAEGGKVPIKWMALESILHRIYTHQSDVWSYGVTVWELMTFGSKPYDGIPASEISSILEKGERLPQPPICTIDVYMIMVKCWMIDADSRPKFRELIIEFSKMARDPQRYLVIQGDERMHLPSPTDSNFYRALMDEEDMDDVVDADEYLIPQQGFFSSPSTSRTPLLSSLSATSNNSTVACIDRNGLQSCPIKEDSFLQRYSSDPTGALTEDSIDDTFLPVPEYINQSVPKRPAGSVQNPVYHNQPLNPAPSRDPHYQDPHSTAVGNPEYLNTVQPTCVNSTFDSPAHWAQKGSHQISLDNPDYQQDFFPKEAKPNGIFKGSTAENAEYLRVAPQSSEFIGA

For experiment [5], the target named is Ribosomal protein S6 kinase alpha-3 (Homo sapiens) (UniProt P51812). The experiment in a line: Inhibition of wild-type human partial length N-terminal RSK2 kinase domain 1 (M1 to D394 residues) expressed in mammalian expression system at 1 uM by Kinomescan method. The method, boiled down:
as §3

Experiment [6] has as its target Receptor tyrosine-protein kinase erbB-2 (Homo sapiens) (UniProt P04626). Kind of experiment: Inhibition of wild-type human partial length ERBB2 (K646 to V1225 residues) expressed in mammalian expression system at 1 uM by Kinomescan method. The method in brief: as §3
For experiment [7], the system named is Serine/threonine-protein kinase B-raf (Homo sapiens), P15056 [V600E]. The experiment in a line: Inhibition of human partial length BRAF V600E mutant (S429 to E741 residues) expressed in mammalian expression system at 1 uM by Kinomescan method. The method, boiled down:
as §2

Experiment [8] has as its target Mitogen-activated protein kinase 9 (Homo sapiens) (UniProt P45984). Kind of experiment: Inhibition of wild-type human full length JNK2 (M1 to Q382 residues) expressed in mammalian expression system at 1 uM by Kinomescan method. The method, boiled down:
as §2

In experiment [9] the target is Receptor-type tyrosine-protein kinase FLT3 (Homo sapiens) (UniProt P36888). The experiment in a line: Inhibition of wild-type human partial length FLT3 (V592 to Y969 residues) expressed in bacterial expression system at 1 uM by Kinomescan method. The method, boiled down: as §3
The species entered for the next experiment is Homo sapiens. The experiment in a line: Inhibition of EGFP-fused NFkappaB (unknown origin) stably expressed in mouse RAW 264.7 cells assessed as reduction in LPS-induced transcriptional activation at 10 uM measured after 3 hrs by flow cytometric analysis. The experiment is classed as cell-based. The method, boiled down: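 RAW264.7 cells stably carrying an NF-κB response element–EGFP reporter (lentiviral, puromycin-selected). Cells treated with 500 ng/mL LPS for 1 h, then vehicle or compound (10 μM) for 3 h. EGFP signal measured by flow cytometry.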
(In flow cytometry, cells or beads pass a laser one at a time.)

Experiment [10] deals with Mus musculus. The experiment in a line: Antiinflammatory activity in LPS-induced C57BL/6 mouse model of acute lung injury assessed as reduction in COX2 mRNA level at 10 mg/kg, iv pretreated for 15 mins followed by LPS stimulation and measured after 6 hrs by SYBR green staining-based qRT-PCR analysis. The experiment is classed as functional, organism-based. The method in brief: as §1

Experiment [11] has as its target Mitogen-activated protein kinase 8 (Homo sapiens) (UniProt P45983). Kind of experiment: Inhibition of wild-type human full length JNK1 (M1 to Q384 residues) expressed in mammalian expression system at 1 uM by Kinomescan method. The method in brief: as §2
Experiment [12] deals with Mus musculus. Kind of experiment: Antiinflammatory activity in LPS-induced C57BL/6 mouse model of acute lung injury assessed as reduction in F4/80 positive macrophage at 5 to 10 mg/kg, iv pretreated for 15 mins followed by LPS stimulation and measured after 6 hrs by ABC/hematoxylin staining-based immunohistochemistry analysis. The experiment is classed as functional, organism-based. The method, boiled down:
(§4)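 Male C57BL/6 mice (18−22 g; n=8 per group). Compound in 0.1% CMC-Na given by tail vein injection 15 min before intraperitoneal LPS (20 mg/kg); controls received saline. Mice were sacrificed 6 h after LPS, and serum and lung tissue were collected.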

For experiment [13], the target named is RAF proto-oncogene serine/threonine-protein kinase (Homo sapiens) (UniProt P04049). Kind of experiment: Inhibition of wild-type human partial length RAF1 (I330 to T640 residues) expressed in bacterial expression system at 1 uM by Kinomescan method. The method, boiled down: as §3
The test system of experiment [14] is Mus musculus. The experiment in a line: Antiinflammatory activity in LPS-induced C57BL/6 mouse model of acute lung injury assessed as reduction in lung injury score at 5 to 10 mg/kg, iv pretreated for 15 mins followed by LPS stimulation and measured after 6 hrs. The experiment is classed as functional, organism-based. The method, boiled down: as §4
Experiment [15] addresses MAP/microtubule affinity-regulating kinase 3 (Homo sapiens) (UniProt P27448). The experiment in a line: Inhibition of wild-type human full length MARK3 (M1 to L729 residues) expressed in bacterial expression system at 1 uM by Kinomescan method. The method, boiled down: as §2
The target of experiment [16] is Casein kinase I isoform delta (Homo sapiens) (UniProt P48730). Kind of experiment: Inhibition of wild-type human full length CSNK1D (M1 to K409 residues) expressed in bacterial expression system at 1 uM by Kinomescan method. The method in brief: as §2
For experiment [17], the target named is 3-phosphoinositide-dependent protein kinase 1 (Homo sapiens) (UniProt O15530). Kind of experiment: Inhibition of wild-type human full length PDPK1 (M1 to Q556 residues) expressed in bacterial expression system at 1 uM by Kinomescan method. The method, boiled down:
as §2

The target in experiment [18] is Serine/threonine-protein kinase Chk1 (Homo sapiens) (UniProt O14757). Kind of experiment: Inhibition of wild-type human partial length CHEK1 (M1 to G289 residues) expressed in bacterial expression system at 1 uM by Kinomescan method. The method, boiled down: as §3
Experiment [19] addresses Myeloid differentiation primary response protein MyD88 (Homo sapiens) (UniProt Q99836). The experiment in a line: Binding affinity to recombinant MyD88 (unknown origin) by surface plasmon resonance analysis. (In SPR one partner is held on a chip, and binding of the other changes the refractive index at the surface.)
Experiment [20] deals with Tyrosine-protein kinase receptor UFO (Homo sapiens) (UniProt P30530). The experiment in a line: Inhibition of wild-type human partial length AXL (R497 to Y821 residues) expressed in bacterial expression system at 1 uM by Kinomescan method. The method, boiled down: as §3
For experiment [21], the target named is Serine/threonine-protein kinase STK11 (Homo sapiens) (UniProt Q15831). Kind of experiment: Inhibition of wild-type human full length LKB1 (M1 to Q433 residues) expressed in bacterial expression system at 1 uM by Kinomescan method. The method in brief:
as §2

Ribosomal protein S6 kinase alpha-3 (Homo sapiens), sequence (P51812 whole entry, the tested form may be a part): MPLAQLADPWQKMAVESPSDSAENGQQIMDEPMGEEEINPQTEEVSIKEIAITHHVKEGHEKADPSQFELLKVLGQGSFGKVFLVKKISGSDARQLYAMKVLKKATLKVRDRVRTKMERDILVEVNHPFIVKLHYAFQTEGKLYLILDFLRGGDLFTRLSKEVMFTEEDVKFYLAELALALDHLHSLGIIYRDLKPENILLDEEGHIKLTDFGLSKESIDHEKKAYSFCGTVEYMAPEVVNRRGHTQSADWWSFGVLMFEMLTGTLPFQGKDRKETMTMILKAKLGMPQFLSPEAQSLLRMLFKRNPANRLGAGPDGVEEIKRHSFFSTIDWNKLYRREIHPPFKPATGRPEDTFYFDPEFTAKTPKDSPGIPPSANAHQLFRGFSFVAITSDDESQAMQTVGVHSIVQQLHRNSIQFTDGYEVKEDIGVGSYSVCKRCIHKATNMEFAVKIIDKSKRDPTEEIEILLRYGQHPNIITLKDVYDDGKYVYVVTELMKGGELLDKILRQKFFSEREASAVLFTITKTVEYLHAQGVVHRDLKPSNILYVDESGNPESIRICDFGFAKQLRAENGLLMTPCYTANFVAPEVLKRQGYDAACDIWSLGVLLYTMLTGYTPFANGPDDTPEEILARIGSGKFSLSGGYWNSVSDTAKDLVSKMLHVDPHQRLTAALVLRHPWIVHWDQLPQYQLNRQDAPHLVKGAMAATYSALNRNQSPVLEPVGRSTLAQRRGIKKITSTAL
3-phosphoinositide-dependent protein kinase 1 (Homo sapiens), sequence (O15530 whole entry, the tested form may be a part): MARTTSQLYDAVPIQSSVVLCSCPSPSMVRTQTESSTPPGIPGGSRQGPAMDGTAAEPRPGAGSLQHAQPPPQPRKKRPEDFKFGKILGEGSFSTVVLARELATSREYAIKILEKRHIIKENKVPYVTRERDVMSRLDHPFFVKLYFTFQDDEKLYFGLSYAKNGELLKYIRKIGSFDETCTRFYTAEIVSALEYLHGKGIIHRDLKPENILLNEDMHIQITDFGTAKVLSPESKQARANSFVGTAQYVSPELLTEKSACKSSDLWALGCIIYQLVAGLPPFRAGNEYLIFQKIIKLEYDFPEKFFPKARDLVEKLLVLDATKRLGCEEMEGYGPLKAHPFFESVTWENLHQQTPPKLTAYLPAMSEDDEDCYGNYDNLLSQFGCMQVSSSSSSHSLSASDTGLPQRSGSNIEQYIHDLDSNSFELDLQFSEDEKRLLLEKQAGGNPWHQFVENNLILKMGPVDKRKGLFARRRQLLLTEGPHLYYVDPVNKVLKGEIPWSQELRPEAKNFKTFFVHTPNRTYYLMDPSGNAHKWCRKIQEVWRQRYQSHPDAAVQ
Mitogen-activated protein kinase 9 (Homo sapiens), sequence (P45984 whole entry, looked up, the tested form may be a part): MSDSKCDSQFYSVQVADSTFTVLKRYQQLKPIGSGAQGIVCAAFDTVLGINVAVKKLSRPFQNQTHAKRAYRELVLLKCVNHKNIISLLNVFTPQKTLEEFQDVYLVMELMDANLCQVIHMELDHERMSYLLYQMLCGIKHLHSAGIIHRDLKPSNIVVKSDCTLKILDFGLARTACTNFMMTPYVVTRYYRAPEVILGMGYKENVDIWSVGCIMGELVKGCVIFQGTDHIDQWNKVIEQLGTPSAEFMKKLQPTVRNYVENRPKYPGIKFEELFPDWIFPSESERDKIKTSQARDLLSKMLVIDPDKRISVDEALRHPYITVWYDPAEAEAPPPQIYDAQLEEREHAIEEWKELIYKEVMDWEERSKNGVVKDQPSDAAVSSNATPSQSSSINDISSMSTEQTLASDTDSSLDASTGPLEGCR
Receptor tyrosine-protein kinase erbB-2 (Homo sapiens), sequence (P04626 whole entry, the tested form may be a part): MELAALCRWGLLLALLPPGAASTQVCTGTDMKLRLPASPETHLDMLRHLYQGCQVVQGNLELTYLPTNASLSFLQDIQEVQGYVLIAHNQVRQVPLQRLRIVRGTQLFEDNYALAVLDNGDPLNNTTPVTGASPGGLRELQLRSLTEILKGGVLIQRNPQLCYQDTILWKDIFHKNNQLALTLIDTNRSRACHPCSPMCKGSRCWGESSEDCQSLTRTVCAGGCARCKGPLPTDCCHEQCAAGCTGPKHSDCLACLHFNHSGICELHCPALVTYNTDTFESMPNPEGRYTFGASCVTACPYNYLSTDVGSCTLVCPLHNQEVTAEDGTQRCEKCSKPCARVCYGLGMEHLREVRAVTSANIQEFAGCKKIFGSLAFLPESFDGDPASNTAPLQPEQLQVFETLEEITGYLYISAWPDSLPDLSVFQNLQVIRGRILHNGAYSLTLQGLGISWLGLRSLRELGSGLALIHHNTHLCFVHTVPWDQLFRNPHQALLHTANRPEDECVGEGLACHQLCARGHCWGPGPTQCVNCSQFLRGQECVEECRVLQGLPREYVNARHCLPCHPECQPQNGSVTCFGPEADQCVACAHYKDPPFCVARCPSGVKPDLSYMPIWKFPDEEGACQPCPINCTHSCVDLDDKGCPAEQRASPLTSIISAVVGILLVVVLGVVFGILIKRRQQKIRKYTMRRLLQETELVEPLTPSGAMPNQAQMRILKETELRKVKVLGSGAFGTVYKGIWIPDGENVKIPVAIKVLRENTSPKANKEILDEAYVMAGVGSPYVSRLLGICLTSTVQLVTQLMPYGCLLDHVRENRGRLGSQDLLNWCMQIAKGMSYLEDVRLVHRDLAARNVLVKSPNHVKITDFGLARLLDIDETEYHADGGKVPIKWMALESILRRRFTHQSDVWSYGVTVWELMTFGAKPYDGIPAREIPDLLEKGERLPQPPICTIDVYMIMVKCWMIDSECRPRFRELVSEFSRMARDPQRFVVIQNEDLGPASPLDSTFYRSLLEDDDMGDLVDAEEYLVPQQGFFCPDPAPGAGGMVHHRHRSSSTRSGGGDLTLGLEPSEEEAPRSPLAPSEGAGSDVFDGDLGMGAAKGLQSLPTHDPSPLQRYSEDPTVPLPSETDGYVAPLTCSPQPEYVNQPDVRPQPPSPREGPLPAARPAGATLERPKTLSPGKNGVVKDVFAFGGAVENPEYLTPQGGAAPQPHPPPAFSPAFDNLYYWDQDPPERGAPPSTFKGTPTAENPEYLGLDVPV

As for `O=C(Nc1ccc2[nH]nc(-c3ccc4[nH]ccc4c3)c2c1)c1c(Cl)cccc1Cl`, the outcome in the experiment with Mus musculus [1], with Mus musculus [10], with Mus musculus [12] and in the experiment with Mus musculus [14] was Active. In addition, the inhibition result in experiment [2], in [3], in [4], in experiment [5], in experiment [6] and in experiment [7] was “inactive” each time. Besides, the inhibition entry in [8], in experiment [9], in experiment [11], in [13], in [15] and in [16] was “inactive” in each case. The inhibition entry in [17], in experiment [18], in experiment [20] and in [21] was “inactive” each time. Moreover, the inhibition entry in the experiment filed under Homo sapiens was “Active”. Also, the result in experiment [19] was inactive.
